Reference: ChEMBL document CHEMBL4052618, “Design, synthesis, SAR discussion, in vitro and in vivo evaluation of novel selective EGFR modulator to inhibit L858R/T790M double mutants” (Eur J Med Chem, 2017)

Key:
[1] = biological target: CDK2/Cyclin A2 (Homo sapiens) (UniProt P24941+P20248); test: Inhibition of CDK2/cyclin A (unknown origin) at 1 uM relative to control; format: protein-complex assay
[2] = biological target: Cytoplasmic tyrosine-protein kinase BMX (Homo sapiens) (UniProt P51813); test: Inhibition of BMX (unknown origin) at 1 uM relative to control
[3] = Half life in human hepatocytes; format: ADME, cell-based, Hepatocyte
[4] = biological target: Protein kinase C gamma type (Homo sapiens) (UniProt P05129); test: Inhibition of PRKCG (unknown origin) at 1 uM relative to control
[5] = AUC (0 to 24 hrs) in Sprague-Dawley rat at 1 mg/kg, iv by LC-MS/MS analysis; format: ADME, organism-based; parameters: time < 24 hr, dose 1 mg/kg, route intravenous; conditions: in vivo
[6] = biological target: Cyclin-dependent kinase 5/CDK5 activator 1 (Homo sapiens) (UniProt Q00535+Q15078); test: Inhibition of CDK5/p35 (unknown origin) at 1 uM relative to control; format: protein-complex assay
Chain of Cyclin-dependent kinase 5/CDK5 activator 1 (Homo sapiens) (Q00535 whole entry): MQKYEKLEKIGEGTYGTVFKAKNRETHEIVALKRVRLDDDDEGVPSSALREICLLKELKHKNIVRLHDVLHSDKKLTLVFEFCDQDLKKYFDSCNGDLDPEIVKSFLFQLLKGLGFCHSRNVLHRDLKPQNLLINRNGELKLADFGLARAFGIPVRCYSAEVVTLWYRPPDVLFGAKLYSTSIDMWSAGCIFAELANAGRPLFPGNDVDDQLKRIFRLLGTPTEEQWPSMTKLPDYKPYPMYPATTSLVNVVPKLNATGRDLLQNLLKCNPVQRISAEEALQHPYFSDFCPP
Chain of Cyclin-dependent kinase 5/CDK5 activator 1 (Homo sapiens) (Q15078 99-307 partner limits assumed): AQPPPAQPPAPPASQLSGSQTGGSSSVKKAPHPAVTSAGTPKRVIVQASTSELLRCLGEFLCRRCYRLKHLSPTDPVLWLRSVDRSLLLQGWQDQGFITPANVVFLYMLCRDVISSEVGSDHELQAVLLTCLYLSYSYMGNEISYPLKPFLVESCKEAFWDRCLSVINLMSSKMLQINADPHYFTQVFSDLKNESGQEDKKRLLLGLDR

NCI-H1975 [7] = test: In vivo anti tumor activity against human NCI-H1975 cells xenografted in nude C.B-17 SCID mouse model assessed as tumor volume at 10 mg/kg, ig for 18 days measured twice a week (reference value: 948.05 mm3); format: functional
[8] = Intrinsic clearance in rat hepatocytes assessed per million cells; format: ADME, cell-based, Hepatocyte
[9] = biological target: Rho-associated protein kinase 2 (Homo sapiens) (UniProt O75116); test: Inhibition of ROCK2 (unknown origin) at 1 uM relative to control
[10] = biological target: Epidermal growth factor receptor (Homo sapiens, UniProt P00533); test: Inhibition of human recombinant cytoplasmic GST-tagged EGFR (668 to 1210 residues) expressed in baculovirus using TK-substrate-biotin preincubated for 15 mins followed by substrate addition measured after 60 mins by FRET-based Z'-Lyte assay; conditions: read-out: IC50
[11] = biological target: Tyrosine-protein kinase ITK/TSK (Homo sapiens) (UniProt Q08881); test: Inhibition of ITK (unknown origin) at 1 uM relative to control
NCI-H1975 [12] = test: In vivo anti tumor activity against human NCI-H1975 cells xenografted in nude C.B-17 SCID mouse model assessed as tumor volume at 5 mg/kg, ig for 18 days measured twice a week (reference value: 948.05 mm3); format: functional
[13] = biological target: Mitogen-activated protein kinase 1 (Homo sapiens) (UniProt P28482); test: Inhibition of MAPK1 (unknown origin) at 1 uM relative to control
[14] = biological target: Dual specificity protein kinase CLK1 (Homo sapiens) (UniProt P49759); test: Inhibition of CLK1 (unknown origin) at 1 uM relative to control
[15] = biological target: Leucine-rich repeat serine/threonine-protein kinase 2 (Homo sapiens) (UniProt Q5S007); test: Inhibition of LRRK2 (unknown origin) at 1 uM relative to control
Chain of Leucine-rich repeat serine/threonine-protein kinase 2 (Homo sapiens) (Q5S007 whole entry): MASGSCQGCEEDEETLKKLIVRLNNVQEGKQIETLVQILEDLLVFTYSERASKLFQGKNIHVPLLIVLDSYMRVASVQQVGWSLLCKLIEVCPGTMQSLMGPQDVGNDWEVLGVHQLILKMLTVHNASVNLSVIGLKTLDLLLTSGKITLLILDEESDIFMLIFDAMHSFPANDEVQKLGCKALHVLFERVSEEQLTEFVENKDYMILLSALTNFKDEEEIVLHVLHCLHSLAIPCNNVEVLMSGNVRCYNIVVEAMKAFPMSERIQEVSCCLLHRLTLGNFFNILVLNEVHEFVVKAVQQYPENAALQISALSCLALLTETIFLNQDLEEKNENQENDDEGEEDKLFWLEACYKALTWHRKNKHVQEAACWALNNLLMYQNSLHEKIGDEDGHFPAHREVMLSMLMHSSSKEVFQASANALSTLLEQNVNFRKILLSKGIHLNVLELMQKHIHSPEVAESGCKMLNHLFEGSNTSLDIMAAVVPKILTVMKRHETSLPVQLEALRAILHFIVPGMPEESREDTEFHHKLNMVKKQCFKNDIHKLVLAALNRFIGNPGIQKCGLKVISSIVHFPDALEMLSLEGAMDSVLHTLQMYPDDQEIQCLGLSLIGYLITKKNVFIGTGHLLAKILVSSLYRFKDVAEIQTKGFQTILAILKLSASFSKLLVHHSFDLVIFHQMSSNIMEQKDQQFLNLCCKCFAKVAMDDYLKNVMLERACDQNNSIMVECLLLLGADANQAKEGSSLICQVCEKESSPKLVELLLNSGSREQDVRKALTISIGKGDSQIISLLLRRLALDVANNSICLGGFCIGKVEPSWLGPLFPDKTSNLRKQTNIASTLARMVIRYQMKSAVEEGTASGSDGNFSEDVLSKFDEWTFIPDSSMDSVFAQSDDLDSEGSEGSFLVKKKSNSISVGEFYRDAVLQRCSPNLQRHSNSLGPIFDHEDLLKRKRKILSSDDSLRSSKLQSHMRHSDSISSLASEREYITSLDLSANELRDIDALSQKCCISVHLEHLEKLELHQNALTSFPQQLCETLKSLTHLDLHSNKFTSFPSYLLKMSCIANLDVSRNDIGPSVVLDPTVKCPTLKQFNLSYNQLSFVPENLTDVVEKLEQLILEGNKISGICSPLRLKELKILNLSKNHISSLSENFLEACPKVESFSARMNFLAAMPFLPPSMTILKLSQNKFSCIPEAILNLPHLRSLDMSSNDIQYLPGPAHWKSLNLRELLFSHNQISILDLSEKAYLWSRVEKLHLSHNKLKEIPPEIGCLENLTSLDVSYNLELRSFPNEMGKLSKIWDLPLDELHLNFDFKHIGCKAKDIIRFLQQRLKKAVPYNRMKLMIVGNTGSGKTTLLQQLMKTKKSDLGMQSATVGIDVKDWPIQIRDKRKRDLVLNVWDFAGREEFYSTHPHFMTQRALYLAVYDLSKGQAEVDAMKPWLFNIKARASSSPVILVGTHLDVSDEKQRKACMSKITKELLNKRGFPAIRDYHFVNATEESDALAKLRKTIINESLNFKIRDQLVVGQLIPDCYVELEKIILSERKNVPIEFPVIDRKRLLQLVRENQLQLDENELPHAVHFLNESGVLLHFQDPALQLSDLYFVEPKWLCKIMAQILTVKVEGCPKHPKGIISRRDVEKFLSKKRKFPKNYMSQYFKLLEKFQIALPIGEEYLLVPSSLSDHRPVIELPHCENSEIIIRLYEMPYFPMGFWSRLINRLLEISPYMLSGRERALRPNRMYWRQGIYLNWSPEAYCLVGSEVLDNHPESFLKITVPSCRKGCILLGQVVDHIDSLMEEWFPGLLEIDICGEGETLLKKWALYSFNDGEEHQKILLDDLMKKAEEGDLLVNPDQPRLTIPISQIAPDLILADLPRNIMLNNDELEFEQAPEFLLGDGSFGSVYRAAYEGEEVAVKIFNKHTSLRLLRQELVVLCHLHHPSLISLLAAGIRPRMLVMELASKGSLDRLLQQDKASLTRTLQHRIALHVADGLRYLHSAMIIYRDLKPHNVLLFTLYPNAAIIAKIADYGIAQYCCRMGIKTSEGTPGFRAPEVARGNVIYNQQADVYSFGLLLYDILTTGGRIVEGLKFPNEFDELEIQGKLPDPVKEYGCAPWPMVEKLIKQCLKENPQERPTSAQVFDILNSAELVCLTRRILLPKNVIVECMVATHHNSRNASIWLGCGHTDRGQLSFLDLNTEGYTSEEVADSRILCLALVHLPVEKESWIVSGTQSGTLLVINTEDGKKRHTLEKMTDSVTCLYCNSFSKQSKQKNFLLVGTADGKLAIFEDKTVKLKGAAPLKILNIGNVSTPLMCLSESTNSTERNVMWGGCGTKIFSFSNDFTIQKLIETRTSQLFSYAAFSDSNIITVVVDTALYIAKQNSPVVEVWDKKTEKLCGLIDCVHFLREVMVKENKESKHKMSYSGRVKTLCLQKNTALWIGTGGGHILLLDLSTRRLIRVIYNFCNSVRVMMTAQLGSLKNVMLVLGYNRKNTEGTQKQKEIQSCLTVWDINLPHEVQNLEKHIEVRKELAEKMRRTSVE

HCC827 = test: Antiproliferative activity against human HCC827 cells harboring EGFR E746-A750 deletion mutant; format: functional, cell-based
[16] = AUC (0 to 24 hrs) in Sprague-Dawley rat at 10 mg/kg, po administered via gavage by LC-MS/MS analysis; format: ADME, organism-based; parameters: time < 24 hr, dose 10 mg/kg, route oral; conditions: in vivo
[17] = biological target: cGMP-dependent protein kinase 1 (Homo sapiens) (UniProt Q13976); test: Inhibition of PRKG1 (unknown origin) at 1 uM relative to control
[18] = biological target: Serine/threonine-protein kinase B-raf (Homo sapiens) (UniProt P15056); test: Inhibition of BRAF (unknown origin) at 1 uM relative to control
[19] = biological target: Tyrosine-protein kinase Tec (Homo sapiens) (UniProt P42680); test: Inhibition of TEC (unknown origin) at 1 uM relative to control
Chain of Tyrosine-protein kinase Tec (Homo sapiens) (P42680 whole entry): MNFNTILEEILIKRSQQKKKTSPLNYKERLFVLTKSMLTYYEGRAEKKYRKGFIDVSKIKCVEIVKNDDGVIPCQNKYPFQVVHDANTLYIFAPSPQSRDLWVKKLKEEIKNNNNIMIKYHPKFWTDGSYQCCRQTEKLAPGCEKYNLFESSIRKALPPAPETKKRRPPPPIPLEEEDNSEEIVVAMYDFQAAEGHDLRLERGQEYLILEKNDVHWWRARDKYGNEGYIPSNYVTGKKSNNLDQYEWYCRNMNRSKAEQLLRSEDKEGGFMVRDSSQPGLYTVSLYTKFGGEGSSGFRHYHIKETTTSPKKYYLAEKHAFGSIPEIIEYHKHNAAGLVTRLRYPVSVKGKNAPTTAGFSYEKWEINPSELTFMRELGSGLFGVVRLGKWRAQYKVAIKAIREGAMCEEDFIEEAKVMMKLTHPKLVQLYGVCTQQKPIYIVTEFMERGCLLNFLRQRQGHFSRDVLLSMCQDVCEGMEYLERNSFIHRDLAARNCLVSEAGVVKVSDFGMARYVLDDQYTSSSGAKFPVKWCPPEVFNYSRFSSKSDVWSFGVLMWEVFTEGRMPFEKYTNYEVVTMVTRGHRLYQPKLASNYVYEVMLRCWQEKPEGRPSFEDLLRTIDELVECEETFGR

[20] = biological target: Mitogen-activated protein kinase kinase kinase 9 (Homo sapiens) (UniProt P80192); test: Inhibition of MAP3K9 (unknown origin) at 1 uM relative to control
[21] = biological target: Insulin-like growth factor 1 receptor (Homo sapiens) (UniProt P08069); test: Inhibition of IGF1R (unknown origin) at 1 uM relative to control
NCI-H1975 [22] = test: Antiproliferative activity against human NCI-H1975 cells harboring EGFR L858R/T790M double mutant; format: functional, cell-based
Summary of the method: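 A431 was grown in EMEM with 10% FBS; HCC827 and NCI-H1975 were grown in RPMI-1640 with 10% FBS. Cell viability experiments were repeated at least three times.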

[23] = biological target: Insulin receptor (Homo sapiens) (UniProt P06213); test: Inhibition of INSR (unknown origin) at 1 uM relative to control
[24] = AUC (0 to infinity) in Sprague-Dawley rat at 1 mg/kg, iv by LC-MS/MS analysis; format: ADME, organism-based; parameters: dose 1 mg/kg, time infinity, route intravenous; conditions: in vivo
[25] = Half life in monkey liver microsomes; format: ADME, Macaca mulatta, microsome; conditions: rhesus monkey
[26] = Half life in Sprague-Dawley rat at 1 mg/kg, iv by LC-MS/MS analysis; format: ADME, organism-based; conditions: in vivo
Summary of the method: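 Male Sprague-Dawley rats (200-240 g) were dosed either by tail vein at 1 mg/kg in 2% DMSO/20% PEG400/78% buffered saline or by oral gavage at 10 mg/kg in 0.5% methylcellulose. Blood was drawn by orbital sinus puncture at 2 min to 24 h into heparin, and plasma was analysed by LC/MS/MS in SRM mode. Parameters came from non-compartmental analysis.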

[27] = biological target: Tyrosine-protein kinase TXK (Homo sapiens) (UniProt P42681); test: Inhibition of TXK (unknown origin) at 1 uM relative to control
Chain of Tyrosine-protein kinase TXK (Homo sapiens) (P42681 whole entry): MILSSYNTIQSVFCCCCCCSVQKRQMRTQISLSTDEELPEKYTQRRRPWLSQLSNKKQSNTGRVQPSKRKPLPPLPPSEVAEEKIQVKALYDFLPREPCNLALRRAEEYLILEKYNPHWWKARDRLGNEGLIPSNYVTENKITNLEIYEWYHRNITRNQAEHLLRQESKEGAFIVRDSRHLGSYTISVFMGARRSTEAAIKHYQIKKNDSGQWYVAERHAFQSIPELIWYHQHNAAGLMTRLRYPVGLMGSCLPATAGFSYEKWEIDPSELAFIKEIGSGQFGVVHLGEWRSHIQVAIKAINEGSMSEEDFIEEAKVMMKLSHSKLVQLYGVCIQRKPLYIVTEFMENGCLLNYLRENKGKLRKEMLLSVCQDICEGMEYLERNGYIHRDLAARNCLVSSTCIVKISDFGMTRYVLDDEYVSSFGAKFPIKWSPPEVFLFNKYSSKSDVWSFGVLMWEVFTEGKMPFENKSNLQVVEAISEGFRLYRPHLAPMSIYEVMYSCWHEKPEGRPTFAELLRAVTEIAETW

[28] = biological target: Hepatocyte growth factor receptor (Homo sapiens) (UniProt P08581); test: Inhibition of MET (cMet) (unknown origin) at 1 uM relative to control
[29] = biological target: RAC-beta serine/threonine-protein kinase (Homo sapiens) (UniProt P31751); test: Inhibition of AKT2 (unknown origin) at 1 uM relative to control
Chain of RAC-beta serine/threonine-protein kinase (Homo sapiens) (P31751 whole entry): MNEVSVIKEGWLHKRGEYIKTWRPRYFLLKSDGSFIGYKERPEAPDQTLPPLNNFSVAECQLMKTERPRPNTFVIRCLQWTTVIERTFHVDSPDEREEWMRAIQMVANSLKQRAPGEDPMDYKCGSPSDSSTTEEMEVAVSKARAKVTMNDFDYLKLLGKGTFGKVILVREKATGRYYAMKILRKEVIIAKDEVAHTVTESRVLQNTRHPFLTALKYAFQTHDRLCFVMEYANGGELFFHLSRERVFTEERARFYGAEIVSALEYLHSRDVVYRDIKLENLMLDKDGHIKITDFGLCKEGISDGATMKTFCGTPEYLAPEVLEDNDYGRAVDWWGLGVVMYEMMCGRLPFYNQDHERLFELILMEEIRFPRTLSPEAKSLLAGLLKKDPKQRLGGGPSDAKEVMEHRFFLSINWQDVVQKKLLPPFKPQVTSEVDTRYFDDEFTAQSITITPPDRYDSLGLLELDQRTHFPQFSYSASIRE

[30] = AUC (0 to infinity) in Sprague-Dawley rat at 10 mg/kg, po administered via gavage by LC-MS/MS analysis; format: ADME, organism-based; parameters: dose 10 mg/kg, route oral, time infinity; conditions: in vivo
[31] = biological target: Voltage-gated inwardly rectifying potassium channel KCNH2 (Homo sapiens, UniProt Q12809); test: Inhibition of human ERG expressed in HEK293 cells by lonWorks Quattro analysis; format: cell-based
NCI-H1975 [32] = test: In vivo anti tumor activity against human NCI-H1975 cells xenografted in nude C.B-17 SCID mouse model assessed as tumor volume at 20 mg/kg, ig for 18 days measured twice a week (reference value: 948.05 mm3); format: functional
[33] = biological target: Testis-specific serine/threonine-protein kinase 1 (Homo sapiens) (UniProt Q9BXA7); test: Inhibition of STK22D (unknown origin) at 1 uM relative to control
Chain of Testis-specific serine/threonine-protein kinase 1 (Homo sapiens) (Q9BXA7 whole entry, the tested form may be a part): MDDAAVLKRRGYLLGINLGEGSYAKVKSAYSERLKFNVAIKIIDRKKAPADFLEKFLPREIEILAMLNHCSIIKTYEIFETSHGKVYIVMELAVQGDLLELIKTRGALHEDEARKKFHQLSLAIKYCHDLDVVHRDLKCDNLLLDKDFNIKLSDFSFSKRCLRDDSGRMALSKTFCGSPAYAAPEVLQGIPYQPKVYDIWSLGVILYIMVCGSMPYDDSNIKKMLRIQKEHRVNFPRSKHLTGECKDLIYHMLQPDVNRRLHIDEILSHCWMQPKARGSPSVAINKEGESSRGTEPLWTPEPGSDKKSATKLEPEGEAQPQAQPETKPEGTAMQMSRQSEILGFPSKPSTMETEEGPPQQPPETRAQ

[34] = biological target: Epidermal growth factor receptor (Homo sapiens, UniProt P00533, L858R/T790M); test: Inhibition of human recombinant cytoplasmic GST-tagged EGFR T790M/L858R double mutant (668 to 1210 residues) expressed in baculovirus using TK-substrate-biotin preincubated for 15 mins followed by substrate addition measured after 60 mins by FRET-based Z'-Lyte assay
[35] = biological target: Non-receptor tyrosine-protein kinase TYK2 (Homo sapiens) (UniProt P29597); test: Inhibition of TYK2 (unknown origin) at 1 uM relative to control

C=CC(=O)Nc1cc(Nc2nccc(-c3cn4c5c(cccc35)CCC4)n2)c(OC)cc1N(C)CCN(C)C
inhibition [1]: 7%
inhibition [2]: 80%
half-life [3]: 2.31 h
inhibition [4]: -2%
AUC(0-t) at 24 h [5]: 190 ng·h/mL
inhibition [6]: 1%
Activity (NCI-H1975 [7]): 239.33 mm3
CLH [8]: 21 µL/min/10^6 cells
inhibition [9]: 0%
IC50 [10]: 21.6 nM
inhibition [11]: 66%
Activity (NCI-H1975 [12]): 527.78 mm3
inhibition [13]: -3%
inhibition [14]: 20%
inhibition [15]: 90%
IC50 (HCC827): 109 nM
AUC(0-t) at 24 h [16]: 995 ng·h/mL
inhibition [17]: 5%
inhibition [18]: 20%
inhibition [19]: 52%
inhibition [20]: 87%
inhibition [21]: 21%
IC50 (NCI-H1975 [22]): 103 nM
inhibition [23]: 36%
AUC(0-inf) [24]: 194 ng·h/mL
half-life [25]: 0.482 h
half-life [26]: 4.5 h
inhibition [27]: 88%
inhibition [28]: -2%
inhibition [29]: 1%
AUC(0-inf) [30]: 1020 ng·h/mL
IC50 [31]: 8460 nM
Activity (NCI-H1975 [32]): 113.52 mm3
inhibition [33]: 72%
IC50 [34]: 2.6 to 2.9 nM
inhibition [35]: 14%
